Screening data from PubChem.
The sample as a whole holds a higher share of hits than the screen did.
CHOP inh – blocks CHOP induction under ER stress; CHO-K1 CHOP-promoter luciferase, tunicamycin-induced, 15-18 h; inhibition, % at 10 µM; actives 3.8% (n = 220,000); AID 2732;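 active means compounds that reduced the stress-induced luciferase reporter signal by more than about 70% of percent inhibition, limit read from the data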;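 further: 0% = tunicamycin plus vehicle and 100% = wells without tunicamycin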
UPR XBP1 act – adaptive UPR (XBP1) activation; CHO-XBP1 luciferase reporter, IRE1-XBP1 UPR activation, luminescence; percent of tunicamycin response, DMSO as zero; activation, % at 20 µM; actives 0.33% (n = 330,000);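 active means versus positive control, 20 µM dose yields 30% or more activation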;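 further: 100% = tunicamycin at 10 µg/mL and 0% = DMSO only wells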
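Assay system: CHO-XBP1 luciferase reporter cells; Schedule: 6 h treatment, 37 °C; Detection: glow luminescence from Steady-Glo reagent; Benchmarks: high control tunicamycin 10 µg/mL final, low control DMSO vehicle only.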
CHOP UPR activ – activators of apoptotic arm of unfolded protein response (CHOP) | actives 0.34% (n = 330,000) | activation, % at 10 µM | CHO-CHOP luciferase reporter, UPR activation, luminescence; percent of tunicamycin response over DMSO baseline | AID 449763;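 active means at 10 µM dose, activation of 40% or more, normalized to positive control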;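 further: 100% = tunicamycin at 10 µg/mL and 0% = DMSO alone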
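Assay system: CHO cells with stable CHOP pathway luciferase reporter; Buffer or medium: F12 plus 10% serum; Times: 16-18 h cell attachment, then 6 h compound exposure, 37 °C; Signal: luciferase luminescence; Read-out basis: percent activation relative to tunicamycin control; Control set: tunicamycin high control, DMSO low control.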
VLA-4 inh – inhibition in a human VLA-4 binding assay; inhibition, % (about 7 µM as worked out from the volumes in the protocol); actives 0.2% (n = 330,000); P13612; VLA-4 expressing cells, ligand binding flow cytometry; in the data active means inhibition above about 50%
Beta2AR agonist – human beta-2 adrenergic receptor agonism by FAP | P07550 | Am2.2-beta2AR cells, FAP receptor internalization, flow cytometry | response, % (concentration not given with the values) | actives 0.43% (n = 340,000);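 active means response above a set limit, near 3 SD of response in nonfluorescent compounds, cut at about 42% in these data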
Target sequence (P07550 whole entry, looked up): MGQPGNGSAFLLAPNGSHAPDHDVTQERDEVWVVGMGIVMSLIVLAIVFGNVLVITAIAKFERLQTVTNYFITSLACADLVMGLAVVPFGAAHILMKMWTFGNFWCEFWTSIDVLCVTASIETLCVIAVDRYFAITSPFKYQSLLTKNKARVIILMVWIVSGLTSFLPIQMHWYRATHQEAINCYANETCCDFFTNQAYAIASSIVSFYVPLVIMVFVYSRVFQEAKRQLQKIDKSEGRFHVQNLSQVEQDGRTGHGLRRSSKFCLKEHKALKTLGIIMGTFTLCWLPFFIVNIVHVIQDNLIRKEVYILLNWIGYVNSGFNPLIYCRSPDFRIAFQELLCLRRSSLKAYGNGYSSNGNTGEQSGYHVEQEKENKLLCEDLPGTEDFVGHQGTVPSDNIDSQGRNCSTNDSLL
UPR CHOP confirm – apoptotic UPR (CHOP) activation, confirmed; activation, % at 10 µM; shares compounds with CHOP UPR activ; CHO-CHOP cells, CHOP-luciferase reporter luminescence; percent of tunicamycin response, DMSO as zero; actives 64% (n = 1,000); AID 463112; in the data active means activation above about 33%;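 further: 0% = DMSO wells and 100% = tunicamycin 10 µg/mL wells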
UPR XBP1 confirm – adaptive UPR (XBP1) activation, confirmed | actives 63% (n = 1,000) | CHO-XBP1 IRE1-XBP1 luciferase reporter, luminescence | shares compounds with UPR XBP1 act | activation, % at 20 µM | AID 485299;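 active means reporter signal at least 30% of the positive control's activation in two or more of four replicate wells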;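 further: plate controls were DMSO negative control for no effect and tunicamycin 10 µg/mL positive control for full effect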
B2AR ag CP1 – human beta-2 adrenergic receptor agonism, cherry pick; shares compounds with Beta2AR agonist; Am2.2-beta2AR cells, FAP surface receptor, flow cytometry; hits give low values; percent response (surface receptor), % at 10 µM; actives 25% (n = 1,100); AID 540358;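 active means surface receptor percent response at or below 58%, roughly 3 SD from nonfluorescent compounds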
FAP fluor counter – flagged in Am2.2 fluorescence counterscreen for beta-2AR agonists; shares compounds with Beta2AR agonist; Am2.2 cells, FAP fluorogen flow cytometry; hits give low values; calls only at 10 µM; 1,100 tested, under 10 active;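 active means percent response below a set limit in fluorescence channel 1 and below 50% in channel 8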
Numbers without * were called inactive; i = inactive; . = not tested or not shown; + = active, no number.

SMILES | CHOP inh | UPR XBP1 act | CHOP UPR activ | VLA-4 inh | Beta2AR agonist | B2AR ag CP1 | FAP fluor counter | others
O=C1NC(=O)N(c2ccccc2)C(=O)/C1=C\C=C\c1ccccc1 | 80.9* | -1.0 | 174.7* | 15.8 | 35.1 | . | . | UPR CHOP confirm=63.5*
CCCCCc1nc2c(c(=O)c3ccccc3n2C)c(=O)n1C1CCCCCC1 | 102.9* | 61.2* | 12.2 | -5.1 | 7.5 | . | . | UPR XBP1 confirm=46.1*
CCCCCc1nc2ccccc2c(=O)n1-c1ccccc1[N+](=O)[O-] | -4.1 | -2.7 | 2.3 | 11.7 | -7.0 | . | .
COc1ccc(C(O)CNC(C)C)c(F)c1OC (centres undefined) | . | -1.5 | -1.9 | 9.4 | -13.4 | 115.8 | i
CCOc1c(Cl)cc(CNC(C)C(O)c2ccccc2)cc1OC (centres undefined) | 18.7 | 9.1 | -1.2 | 15.0 | 6.6 | 106.9 | i
COc1ccc(C(c2ccc(OC)cc2)C(Cl)(Cl)Cl)cc1 | . | 1.1 | 4.3 | 13.3 | 3.4 | . | .
COc1cc(/C=C2\C(=O)NC(=O)N(c3ccccc3)C2=O)cc(OC)c1OC | -30.2 | -3.2 | -0.7 | 9.8 | -0.4 | . | .
CCCOC(=O)C1C2CCC(O2)C1C(=O)O (centres undefined) | . | . | . | . | 2.3 | . | .
CC(NCc1cccc(Cl)c1Cl)C(O)c1ccccc1 (centres undefined) | -6.1 | -1.1 | -1.1 | 5.0 | -12.0 | 108.7 | i
COc1ccc(C[C@H]2NC[C@H](O)[C@H]2OC(C)=O)cc1 | . | -11.4 | -6.9 | 24.0 | 94.2* | 27.9* | +
CCC[C@H](N[C@@H](CCC)[C@H](O)c1ccccc1)[C@H](O)c1ccccc1 | . | 2.1 | -1.3 | -0.4 | -6.4 | 112.5 | i
Cc1ccc(N2C(=O)NC(=O)/C(=C/C=C/c3ccco3)C2=O)cc1 | 101.5* | -3.9 | 168.3* | -1.3 | 83.0* | . | . | UPR CHOP confirm=119.0*
O=C1CC23c4ccccc4N4C(=O)CC5OCC=C6CN1C2CC6C5C43 (centres undefined) | . | . | . | . | -0.9 | . | .
COc1cccc2c1C(=O)c1c(O)c3c(c(O)c1C2=O)CC(O)(C(C)=NO)CC3OC1CC(N)C(O)C(C)O1 (centres undefined) | . | . | . | . | -74.0 | . | .
CC1C=CCCC12C(=O)NC(=O)NC2=O (centres undefined) | . | . | . | . | -3.2 | . | .
COc1ccc(C(O)C(C)NC(C)C(O)c2ccc(OC)cc2)cc1 (centres undefined) | . | -0.8 | 0.9 | -2.9 | -1.2 | 122.8 | i
C=C1C(=O)O[C@@H]2C[C@@H](C)[C@H]3C=CC(=O)[C@]3(O)C[C@@H]12 | -20.1 | -3.8 | 60.5* | -1.1 | 10.0 | . | . | UPR CHOP confirm=23.8
CC(NCc1ccc(Cl)cc1)C(O)c1ccccc1 (centres undefined) | -21.9 | -1.2 | 0.1 | 10.1 | -4.9 | 102.0 | i
Cc1ccc(N2C(=O)NC(=O)/C(=C/c3ccoc3)C2=O)cc1 | -48.5 | . | . | . | 4.1 | . | .
CNCC(O)c1ccc(O)cc1 (centres undefined) | -2.6 | -4.9 | 1.6 | 7.1 | . | . | .
COC(=O)C1=C(c2cc3ccccc3s2)C[C@@H]2CC[C@H]1N2C(=O)NCc1ccc(C(F)(F)F)cc1 | . | 0.7 | 0.2 | 19.2 | 73.9* | 89.0 | i
O=C(Cc1ccccc1)NC(Cc1ccc(Cl)cc1)C(=O)O (centres undefined) | 5.4 | 1.2 | -1.4 | -1.0 | -2.6 | . | .
COc1ccc(CCNC2CCCCC2)cc1 | 16.9 | 4.3 | 0.1 | 11.5 | -7.2 | . | .
CCS(=O)(=O)CCSP(=O)(OC)OC | . | . | . | . | 1.6 | . | .
N=Cc1c(O)n(-c2cccc(Cl)c2)c(=O)[nH]c1=O | 19.2 | -2.3 | 40.1* | 19.6 | -2.0 | . | . | UPR CHOP confirm=-1.1
SMILES | CHOP inh | UPR XBP1 act | CHOP UPR activ | VLA-4 inh | Beta2AR agonist | B2AR ag CP1 | FAP fluor counter | others
CC(CCc1ccccc1)NC(C)C(O)c1ccc(O)cc1 (centres undefined) | 20.7 | -3.6 | 0.1 | -353.2 | 4.1 | 108.8 | i
O=[N+]([O-])c1[nH]cnc1Br | . | . | . | . | -1.1 | . | .
CC(Cc1ccc(O)cc1)NCC(O)c1ccc(O)c(O)c1 (centres undefined) | . | . | . | . | . | 9.6* | i
C=C(C)[C@@]12OC3(c4ccccc4)O[C@@H]1C1[C@@H]4O[C@]4(CO)[C@@H](O)[C@]4(O)C(=O)C(C)=C[C@H]4[C@@]1(O3)[C@H](C)[C@H]2OC(=O)/C=C/C=C/c1ccccc1 (some centres undefined) | . | 47.0* | 35.8 | 0.0 | 111.6* | . | . | UPR XBP1 confirm=60.9*
COC(=O)C1=C(c2cc3ccccc3s2)C[C@@H]2CC[C@H]1N2C(=O)NCC1CC1 | . | 0.1 | -1.0 | 4.0 | 7.5 | . | .
COc1cc(OC)c(OC)cc1CNCCc1ccc(OC)c(OC)c1 | 34.8 | -2.8 | 1.5 | 2.4 | -2.7 | . | .
Cc1ccc(NC(=O)CCNC(=O)N2C[C@H]3C[C@@H](C2)c2cccc(=O)n2C3)c(C)c1 | . | -2.4 | 1.0 | 7.3 | -2.8 | . | .
COc1ccc(CNCCc2c(C)[nH]c3ccc(OC(F)(F)F)cc23)c(OC)c1 | . | 1.4 | 5.9 | 19.5 | 43.0* | 81.1 | i
CC(NCc1ccc(Cl)cc1Cl)C(O)c1ccccc1 (centres undefined) | 23.7 | 0.4 | 2.6 | -2.4 | -3.8 | 116.8 | i
COc1ccc2nc3c(C)n(C)ccc-3c2c1 | . | . | . | . | -1.1 | . | .
CC(C)N1CC=C(c2c[nH]c3ccccc23)CC1 | 25.0 | 48.2* | -4.2 | -1.1 | -3.4 | . | . | UPR XBP1 confirm=0.4
COC(=O)C1=C(c2ccc(S(C)(=O)=O)cc2)C[C@@H]2CC[C@H]1N2C(=O)NCc1cccc2ccccc12 | . | -0.6 | -1.2 | -0.8 | -5.9 | . | .
N#CCCCCC#N | . | -0.9 | 0.6 | -2.0 | 6.2 | . | .
Cc1ccc(OP2(=O)Nc3cc(C)c(C)cc3S2)cc1 (centres undefined) | . | . | . | . | 13.1 | . | .
O=P(Oc1ccccc1)(Oc1ccccc1)N1CCOCC1 | . | . | . | . | 2.5 | . | .
COC(=O)C1=C(c2c(C)noc2C)C[C@@H]2CC[C@H]1N2C(=O)N1CCC(O)(c2ccc(Cl)cc2)CC1 | . | -5.1 | 0.4 | 27.0 | -5.3 | . | .
COc1cc(OC)c(OC)cc1CNC(C)C(O)c1ccccc1 (centres undefined) | 10.5 | -1.0 | -0.4 | 6.8 | 5.7 | 117.9 | i
CCCCC(CC)CNCC(O)c1ccccc1 (centres undefined) | -7.6 | -3.3 | -1.5 | -1.9 | -10.6 | . | .
COC(=O)C1=C(c2ccc(OCc3ccccc3)cc2)C[C@@H]2CC[C@H]1N2C(=O)NCc1ccc(OC)c(OC)c1 | . | -1.6 | 3.8 | 11.7 | 0.9 | 103.1 | i
Cc1c(NS(=O)(=O)c2ccccc2)ccc([N+](=O)[O-])c1Cl | . | . | . | . | 12.5 | . | .
CCN(CC)c1ccc(N=Cc2c(O)n(-c3ccc(Cl)cc3)c(=O)[nH]c2=O)cc1 | 47.9 | 166.9* | 31.3 | -35.0 | -259.9 | . | . | UPR XBP1 confirm=48.3*
CCc1ccc(N2C(=O)NC(=O)/C(=C\C=C\c3ccco3)C2=O)cc1 | 108.2* | -4.3 | 166.8* | 2.2 | 70.5* | . | . | UPR CHOP confirm=228.9*
